Assay results from ChEMBL document CHEMBL1177889, “Synthesis of novel peptidomimetics as inhibitors of protozoan cysteine proteases falcipain-2 and rhodesain” (Eur J Med Chem, 2010).

How the values were obtained:
[1] = biological target: T1, Falcipain 2 (Plasmodium falciparum) (UniProt Q9N6S8); assay: Inhibition of Plasmodium falciparum falcipain-2 at 30 uM after 10 to 15 min
T1 sequence (whole entry): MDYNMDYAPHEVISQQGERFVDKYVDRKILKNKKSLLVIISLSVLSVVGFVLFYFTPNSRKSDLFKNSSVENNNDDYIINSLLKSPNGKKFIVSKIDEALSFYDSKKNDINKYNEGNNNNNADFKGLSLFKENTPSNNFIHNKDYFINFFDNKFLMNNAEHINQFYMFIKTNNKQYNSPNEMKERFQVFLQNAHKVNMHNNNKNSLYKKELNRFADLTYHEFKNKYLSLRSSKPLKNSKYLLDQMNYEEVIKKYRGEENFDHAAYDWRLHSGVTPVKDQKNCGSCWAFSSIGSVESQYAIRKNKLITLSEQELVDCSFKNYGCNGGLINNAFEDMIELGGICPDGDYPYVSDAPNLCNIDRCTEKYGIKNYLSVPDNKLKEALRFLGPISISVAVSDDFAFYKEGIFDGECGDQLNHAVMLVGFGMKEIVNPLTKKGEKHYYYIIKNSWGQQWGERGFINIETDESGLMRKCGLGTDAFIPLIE
Procedure, shortened: (§1)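 Single-concentration screen with Cbz-Phe-Arg-AMC at 40 µM (FP-2) or 10 µM (rhodesain). Hydrolysis product release read continuously over 10 min. DMSO served as negative control and E-64 as positive control. Inhibition expressed as percent versus DMSO.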

Plasmodium falciparum = assay: Antiplasmodial activity against Plasmodium falciparum FCBR infected in human RBC; type: functional, organism-based; settings: FCBR/Columbia
Falcipain 2 = biological target: T2, Falcipain 2 (Plasmodium falciparum, UniProt Q9N6S8); assay: Inhibition of Plasmodium falciparum falcipain-2 after 10 to 15 min
T2 sequence (Q9N6S8 whole entry): T1 sequence (whole entry)
Procedure, shortened: (§2)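 Recombinant enzymes, FP-2 expressed in E. coli. Run in 50 mM sodium acetate pH 5.5 with 10 mM DTT. Substrate Cbz-Phe-Arg-AMC at 40 µM for FP-2 and 10 µM for rhodesain. Fluorescence (ex 365/em 460) followed continuously for 10–15 min at room temperature. Kiapp taken from Dixon plots and corrected to Ki using Km 21.5 µM (FP-2) or 0.9 µM (rhodesain). Each assay run twice.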

[2] = test system: Trypanosoma brucei brucei; assay: Antitrypanosomal activity against Trypanosoma brucei brucei TC 221 after 48 hrs by alamar blue assay; settings: TC 221, 48 h
Rhodesain = Rhodesain (Trypanosoma brucei rhodesiense, UniProt Q95PM0); assay: Inhibition of Trypanosoma brucei rhodesiense rhodesain after 10 to 15 mins; procedure, shortened: as §2
Rhodesain, sequence (Q95PM0 whole entry): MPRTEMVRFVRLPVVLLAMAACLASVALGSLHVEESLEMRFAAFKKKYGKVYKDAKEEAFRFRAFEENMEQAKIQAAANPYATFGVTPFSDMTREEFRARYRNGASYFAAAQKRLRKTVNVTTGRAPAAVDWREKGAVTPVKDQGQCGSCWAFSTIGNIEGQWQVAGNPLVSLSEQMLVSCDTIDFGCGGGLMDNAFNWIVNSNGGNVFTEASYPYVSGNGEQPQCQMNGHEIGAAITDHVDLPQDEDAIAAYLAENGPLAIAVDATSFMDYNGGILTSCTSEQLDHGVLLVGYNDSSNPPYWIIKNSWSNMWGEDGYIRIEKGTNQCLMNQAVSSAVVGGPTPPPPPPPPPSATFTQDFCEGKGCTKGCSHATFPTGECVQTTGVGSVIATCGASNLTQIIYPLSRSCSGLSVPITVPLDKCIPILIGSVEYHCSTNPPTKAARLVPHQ

[3] = biological target: Rhodesain (Trypanosoma brucei rhodesiense) (UniProt Q95PM0); assay: Inhibition of Trypanosoma brucei rhodesiense rhodesain at 100 uM after 10 to 15 mins; procedure, shortened: as §1
Rhodesain (Trypanosoma brucei rhodesiense), sequence (Q95PM0 1-450): as the sequence (Q95PM0 whole entry) above

## O=C(CN1C(=O)[C@@H](COC(=O)Nc2ccc(Cl)cc2C(F)(F)F)N=C(c2ccccc2)c2ccccc21)N[C@H]1CC(=O)O[C@H]1OCc1ccccc1
[1]
  inhibition: < 30%

## CC(C)C[C@H](NC(=O)[C@H]1O[C@@H]1C(=O)O)C(=O)NCCCCN=C(N)N [E-64]
Plasmodium falciparum
  IC50: 9.3 µM
Falcipain 2
  Ki: 40.3 µM

## NCCCC(N)(C(=O)O)C(F)F (configuration not stated) [EFLORNITHINE]
[2]
  IC50: 22.9 µM

## CC(C)(C)S[C@H]1OC(=O)C[C@@H]1NC(=O)CN1C(=O)[C@@H](COC(=O)Nc2ccc(Cl)cc2C(F)(F)F)N=C(c2ccccc2)c2ccccc21
Plasmodium falciparum
  IC50: 28.5 µM
[1]
  inhibition: > 50%
Falcipain 2
  Ki: 8.2 µM
[2]
  IC50: 14.2 µM
Rhodesain
  Ki: 0.7 µM

## O=C(CN1C(=O)[C@@H](COC(=O)Nc2ccc(Cl)cc2C(F)(F)F)N=C(c2ccccc2)c2ccccc21)N[C@H]1CC(=O)O[C@@H]1OCc1ccccc1
Plasmodium falciparum
  IC50: 49.5 µM
[1]
  inhibition: > 50%
Falcipain 2
  Ki: 8.9 µM
Rhodesain
  Ki: 0.8 µM

## O=C(CN1C(=O)[C@@H](COC(=O)Nc2ccc(Cl)cc2C(F)(F)F)N=C(c2ccccc2)c2ccccc21)N[C@H]1CC(=O)OC1O (some centres not stated)
Plasmodium falciparum
  IC50: > 100 µM
[3]
  inhibition: 30%
Falcipain 2
  Ki: 4 µM

## CC(C)(C)S[C@@H]1OC(=O)C[C@@H]1NC(=O)CN1C(=O)[C@@H](COC(=O)Nc2ccc(Cl)cc2C(F)(F)F)N=C(c2ccccc2)c2ccccc21
[1]
  inhibition: < 30%
